From ChEMBL document CHEMBL3739379, “Anti-Candida activity and cytotoxicity of a large library of new N-substituted-1,3-thiazolidin-4-one derivatives” (Eur J Med Chem, 2016)
Values after ≈ are worked out from the molar mass of the structure shown.

How the values were obtained:
Assay type in all cases: functional
[1] = test system: Enterobacter sp.; assay: Antibacterial activity against Enterobacter sp. after 18 to 22 hrs by broth microdilution method
How it was run: (§1)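 Broth microdilution per NCCLS in Mueller-Hinton II broth; isolates subcultured for purity. Compounds dissolved in DMSO, serial dilutions 256 to 0.5 µg/mL; inoculum 10^5/mL. Controls: organism without compound, medium only. Incubation 18 to 22 h at 35 °C. MIC is the lowest concentration giving complete growth inhibition, read by unaided eye.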

[2] = test system: Candida albicans; assay: Antifungal activity against Candida albicans clinical isolate after 24 hrs by sabouraud dextrose broth based microdilution method
How it was run: (§2)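 Clinical isolates identified by conventional methods and subcultured for purity. Broth microdilution per NCCLS in Sabouraud dextrose broth; compounds dissolved in DMSO and serially diluted; inoculum 10^3/mL. Controls: fungi without compound, medium only. Incubated 24 h at 37 °C. MIC is the lowest concentration with complete growth inhibition by unaided eye. Values are geometric means over isolates per species.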

[3] = test system: Nakaseomyces glabratus; assay: Antifungal activity against Candida glabrata clinical isolate after 24 hrs by sabouraud dextrose broth based microdilution method; how it was run: as §2
[4] = test system: Pichia kudriavzevii; assay: Antifungal activity against Candida krusei clinical isolate after 24 hrs by sabouraud dextrose broth based microdilution method; how it was run: as §2
[5] = test system: Escherichia coli; assay: Antibacterial activity against Escherichia coli at after 18 to 22 hrs by broth microdilution method; how it was run: as §1
[6] = test system: Enterococcus faecalis; assay: Antibacterial activity against […] faecalis after 18 to 22 hrs by broth microdilution method; how it was run: as §1
[7] = test system: Candida parapsilosis; assay: Antifungal activity against Candida parapsilosis clinical isolate after 24 hrs by sabouraud dextrose broth based microdilution method; settings: Lodderomyces parapsilosis; how it was run: as §2
[8] = test system: Candida tropicalis; assay: Antifungal activity against Candida tropicalis clinical isolate after 24 hrs by sabouraud dextrose broth based microdilution method; how it was run: as §2
[9] = test system: Proteus mirabilis; assay: Antibacterial activity against Proteus mirabilis after 18 to 22 hrs by broth microdilution method; how it was run: as §1
[10] = test system: Klebsiella oxytoca; assay: Antibacterial activity against Klebsiella oxytoca after 18 to 22 hrs by broth microdilution method; how it was run: as §1
[11] = test system: [Candida] sake; assay: Antifungal activity against Candida sake clinical isolate after 24 hrs by sabouraud dextrose broth based microdilution method; settings: Fermentozyma sake; how it was run: as §2
[12] = test system: Staphylococcus aureus; assay: Antibacterial activity against Staphylococcus aureus after 18 to 22 hrs by broth microdilution method; how it was run: as §1
[13] = test system: Staphylococcus haemolyticus; assay: Antibacterial activity against Staphylococcus haemolyticus after 18 to 22 hrs by broth microdilution method; how it was run: as §1
[14] = test system: Staphylococcus warneri; assay: Antibacterial activity against Staphylococcus warneri after 18 to 22 hrs by broth microdilution method; how it was run: as §1

SMILES	MIC [1] [µg/mL]	MIC [2] [µg/mL]	MIC [3] [µg/mL]	MIC [4] [µg/mL]	MIC [5] [µg/mL]	MIC [6] [µg/mL]	MIC [7] [µg/mL]	MIC [8] [µg/mL]	MIC [9] [µg/mL]	MIC [10] [µg/mL]	MIC [11] [µg/mL]	MIC [12] [µg/mL]	MIC [13] [µg/mL]	MIC [14] [µg/mL]
CCCC/C(CC)=N/N=C1\SCC(=O)N1Cc1cccc2ccccc12	> 256	2 (≈ 5.44 µM)	8 (≈ 21.8 µM)	16 (≈ 43.5 µM)	> 256	> 256	16 (≈ 43.5 µM)	2 (≈ 5.44 µM)	> 256	> 256	2 (≈ 5.44 µM)	> 256	> 256	> 256
CCCCCC/C(C)=N/N=C1\SCC(=O)N1Cc1cccc2ccccc12	> 256	2 (≈ 5.24 µM)	2 (≈ 5.24 µM)	8 (≈ 21 µM)	> 256	> 256	16 (≈ 41.9 µM)	8 (≈ 21 µM)	> 256	> 256	16 (≈ 41.9 µM)	> 256	> 256	> 256
O=C1CS/C(=N\N=C2CCCC2)N1Cc1cccc2ccccc12	> 256	2 (≈ 5.93 µM)	16 (≈ 47.4 µM)	16 (≈ 47.4 µM)	> 256	> 256	128 (≈ 379 µM)	8 (≈ 23.7 µM)	> 256	> 256	256 (≈ 759 µM)	> 256	> 256	> 256
CC1CC/C(=N\N=C2/SCC(=O)N2Cc2cccc3ccccc23)C1 (stereo not drawn)	> 256	2 (≈ 5.69 µM)	16 (≈ 45.5 µM)	256 (≈ 728 µM)	> 256	> 256	64 (≈ 182 µM)	128 (≈ 364 µM)	> 256	> 256	256 (≈ 728 µM)	> 256	> 256	> 256
CC/C(C)=N/N=C1\SCC(=O)N1Cc1cccc2ccccc12	> 256	2 (≈ 6.15 µM)	2 (≈ 6.15 µM)	2 (≈ 6.15 µM)	> 256	> 256	2 (≈ 6.15 µM)	128 (≈ 393 µM)	> 256	> 256	2 (≈ 6.15 µM)	> 256	> 256	> 256
CC1CCCC/C1=N\N=C1/SCC(=O)N1Cc1cccc2ccccc12 (stereo not drawn)	> 256	4 (≈ 10.9 µM)	8 (≈ 21.9 µM)	16 (≈ 43.8 µM)	> 256	> 256	16 (≈ 43.8 µM)	4 (≈ 10.9 µM)	> 256	> 256	2 (≈ 5.47 µM)	> 256	> 256	> 256
CC1CCC/C1=N\N=C1/SCC(=O)N1Cc1cccc2ccccc12 (stereo not drawn)	> 256	4 (≈ 11.4 µM)	32 (≈ 91 µM)	2 (≈ 5.69 µM)	> 256	> 256	8 (≈ 22.8 µM)	2 (≈ 5.69 µM)	> 256	> 256	2 (≈ 5.69 µM)	> 256	> 256	> 256
O=C1CS/C(=N\N=C2CCCCC2)N1Cc1cccc2ccccc12	> 256	2 (≈ 5.69 µM)	32 (≈ 91 µM)	16 (≈ 45.5 µM)	> 256	> 256	8 (≈ 22.8 µM)	8 (≈ 22.8 µM)	> 256	> 256	32 (≈ 91 µM)	> 256	> 256	> 256
C=CCC/C(C)=N/N=C1\SCC(=O)N1Cc1cccc2ccccc12	> 256	2 (≈ 5.69 µM)	2 (≈ 5.69 µM)	2 (≈ 5.69 µM)	> 256	> 256	2 (≈ 5.69 µM)	8 (≈ 22.8 µM)	> 256	> 256	2 (≈ 5.69 µM)	> 256	> 256	> 256
CCCCC/C(C)=N/N=C1\SCC(=O)N1Cc1cccc2ccccc12	> 256	4 (≈ 10.9 µM)	8 (≈ 21.8 µM)	2 (≈ 5.44 µM)	> 256	> 256	2 (≈ 5.44 µM)	64 (≈ 174 µM)	> 256	> 256	2 (≈ 5.44 µM)	> 256	> 256	> 256
CCC/C(C)=N/N=C1\SCC(=O)N1Cc1cccc2ccccc12	> 256	2 (≈ 5.89 µM)	2 (≈ 5.89 µM)	2 (≈ 5.89 µM)	> 256	> 256	2 (≈ 5.89 µM)	64 (≈ 189 µM)	> 256	> 256	16 (≈ 47.1 µM)	> 256	> 256	> 256
CCC(CC)=N/N=C1\SCC(=O)N1Cc1cccc2ccccc12	> 256	2 (≈ 5.89 µM)	16 (≈ 47.1 µM)	16 (≈ 47.1 µM)	> 256	> 256	16 (≈ 47.1 µM)	2 (≈ 5.89 µM)	> 256	> 256	2 (≈ 5.89 µM)	> 256	> 256	> 256
